# From ChEMBL document CHEMBL1154842, “Synthesis, radiolabeling, and biological evaluation of (R)- and (S)-2-amino-3-[(18)F]fluoro-2-methylpropanoic acid (FAMP) and (R)- and (S)-3-[(18)F]fluoro-2-methyl-2-N-(methylamino)propanoic acid (NMeFAMP) as potential PET radioligands for imaging brain tumors” (J Med Chem, 2010)
# Columns and labels:
# [1] = Biodistribution in tumor of Fischer 344 rat bearing rat 9L cells at 20 uCi, iv after 30 mins; assay type: ADME, organism-based, Neoplasm; conditions: in vivo, 0.5 h
# Procedure, shortened: (§1)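 Male Fischer 344 rats (200–250 g) carrying intracranial 9L gliosarcoma (5×10^4 cells implanted stereotactically, 10–12 days growth), under ketamine:xylazine anaesthesia. About 20 μCi tracer in 0.5 mL sterile saline given via tail-vein catheter. Groups of 4–5 were killed by intracardiac KCl at 15 (NMeFAMP only), 30, 60 or 120 min. Tissues were weighed and gamma-counted, decay-corrected, and reported as %ID/g, mean ± SD.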
# Lung [2] = assay: Biodistribution in lung of Fischer 344 rat bearing rat 9L cells at 20 uCi, iv after 120 mins; assay type: ADME, organism-based; conditions: in vivo, 2 h; procedure, shortened: as §1
# Heart [3] = assay: Biodistribution in heart of Fischer 344 rat bearing rat 9L cells at 20 uCi, iv after 60 mins; assay type: ADME, organism-based; conditions: in vivo, 1 h; procedure, shortened: as §1
# Blood [4] = assay: Biodistribution in blood of Fischer 344 rat bearing rat 9L cells at 20 uCi, iv after 120 mins; assay type: ADME, organism-based; conditions: in vivo, 2 h; procedure, shortened: as §1
# Kidney [5] = assay: Biodistribution in kidney of Fischer 344 rat bearing rat 9L cells at 20 uCi, iv after 120 mins; assay type: ADME, organism-based; conditions: in vivo, 2 h; procedure, shortened: as §1
# Pancreas [6] = assay: Biodistribution in pancreas of Fischer 344 rat bearing rat 9L cells at 20 uCi, iv after 30 mins; assay type: ADME, organism-based; conditions: in vivo, 0.5 h; procedure, shortened: as §1
# Spleen [7] = assay: Biodistribution in spleen of Fischer 344 rat bearing rat 9L cells at 20 uCi, iv after 30 mins; assay type: ADME, organism-based; conditions: in vivo, 0.5 h; procedure, shortened: as §1
# [8] = Biodistribution in testis of Fischer 344 rat bearing rat 9L cells at 20 uCi, iv after 120 mins; assay type: ADME, organism-based; conditions: in vivo, 2 h; procedure, shortened: as §1
# Lung [9] = assay: Biodistribution in lung of Fischer 344 rat bearing rat 9L cells at 20 uCi, iv after 15 mins; assay type: ADME, organism-based; conditions: in vivo, 0.25 h; procedure, shortened: as §1
# [10] = Biodistribution in testis of Fischer 344 rat bearing rat 9L cells at 20 uCi, iv after 60 mins; assay type: ADME, organism-based; conditions: in vivo, 1 h; procedure, shortened: as §1
# [11] = rat, in vivo, iv, 1 h
# [12] = rat, in vivo, iv, 1 h; remark: listed apart in the source
# Spleen [13] = assay: Biodistribution in spleen of Fischer 344 rat bearing rat 9L cells at 20 uCi, iv after 60 mins; assay type: ADME, organism-based; conditions: in vivo, 1 h; procedure, shortened: as §1
# Muscle tissue [14] = assay: Biodistribution in muscle of Fischer 344 rat bearing rat 9L cells at 20 uCi, iv after 60 mins; assay type: ADME, organism-based; conditions: in vivo, 1 h; procedure, shortened: as §1
# Blood [15] = assay: Biodistribution in blood of Fischer 344 rat bearing rat 9L cells at 20 uCi, iv after 30 mins; assay type: ADME, organism-based; conditions: in vivo, 0.5 h; procedure, shortened: as §1
# Bone [16] = assay: Biodistribution in bone of Fischer 344 rat bearing rat 9L cells at 20 uCi, iv after 30 mins; assay type: ADME, organism-based, Bone element; conditions: in vivo, 0.5 h; procedure, shortened: as §1
# Brain [17] = assay: Biodistribution in brain of Fischer 344 rat bearing rat 9L cells at 20 uCi, iv after 30 mins; assay type: ADME, organism-based; conditions: in vivo, 0.5 h; procedure, shortened: as §1
# Brain [18] = assay: Biodistribution in brain of Fischer 344 rat bearing rat 9L cells at 20 uCi, iv after 15 mins; conditions: in vivo
# Bone [19] = assay: Biodistribution in bone of Fischer 344 rat bearing rat 9L cells at 20 uCi, iv after 120 mins; assay type: ADME, organism-based, Bone element; conditions: in vivo, 2 h; procedure, shortened: as §1
# Spleen [20] = assay: Biodistribution in spleen of Fischer 344 rat bearing rat 9L cells at 20 uCi, iv after 15 mins; assay type: ADME, organism-based; conditions: in vivo, 0.25 h; procedure, shortened: as §1
# Lung [21] = assay: Biodistribution in lung of Fischer 344 rat bearing rat 9L cells at 20 uCi, iv after 60 mins; assay type: ADME, organism-based; conditions: in vivo, 1 h; procedure, shortened: as §1
# Kidney [22] = assay: Biodistribution in kidney of Fischer 344 rat bearing rat 9L cells at 20 uCi, iv after 15 mins; assay type: ADME, organism-based; conditions: in vivo, 0.25 h; procedure, shortened: as §1
# [23] = Biodistribution in testis of Fischer 344 rat bearing rat 9L cells at 20 uCi, iv after 30 mins; assay type: ADME, organism-based; conditions: in vivo, 0.5 h; procedure, shortened: as §1
# Pancreas [24] = assay: Biodistribution in pancreas of Fischer 344 rat bearing rat 9L cells at 20 uCi, iv after 15 mins; assay type: ADME, organism-based; conditions: in vivo, 0.25 h; procedure, shortened: as §1
# Muscle tissue [25] = assay: Biodistribution in muscle of Fischer 344 rat bearing rat 9L cells at 20 uCi, iv after 15 mins; assay type: ADME, organism-based; conditions: in vivo, 0.25 h; procedure, shortened: as §1
# [26] = Ratio of drug level from tumor to brain of Fischer 344 rat bearing rat 9L cells at 20 uCi, iv after 60 mins; conditions: in vivo, 1 h
# Pancreas [27] = assay: Biodistribution in pancreas of Fischer 344 rat bearing rat 9L cells at 20 uCi, iv after 60 mins; assay type: ADME, organism-based; conditions: in vivo, 1 h; procedure, shortened: as §1
# Kidney [28] = assay: Biodistribution in kidney of Fischer 344 rat bearing rat 9L cells at 20 uCi, iv after 30 mins; assay type: ADME, organism-based; conditions: in vivo, 0.5 h; procedure, shortened: as §1
# Liver [29] = assay: Biodistribution in liver of Fischer 344 rat bearing rat 9L cells at 20 uCi, iv after 30 mins; assay type: ADME, organism-based; conditions: in vivo, 0.5 h; procedure, shortened: as §1
# Spleen [30] = assay: Biodistribution in spleen of Fischer 344 rat bearing rat 9L cells at 20 uCi, iv after 120 mins; assay type: ADME, organism-based; conditions: in vivo, 2 h; procedure, shortened: as §1
# Liver [31] = assay: Biodistribution in liver of Fischer 344 rat bearing rat 9L cells at 20 uCi, iv after 120 mins; assay type: ADME, organism-based; conditions: in vivo, 2 h; procedure, shortened: as §1
# [32] = Ratio of drug level from tumor to brain of Fischer 344 rat bearing rat 9L cells at 20 uCi, iv after 120 mins; assay type: ADME, organism-based; conditions: in vivo, 2 h
# Blood [33] = assay: Biodistribution in blood of Fischer 344 rat bearing rat 9L cells at 20 uCi, iv after 15 mins; assay type: ADME, organism-based; conditions: in vivo, 0.25 h; procedure, shortened: as §1
# Blood [34] = assay: Biodistribution in blood of Fischer 344 rat bearing rat 9L cells at 20 uCi, iv after 60 mins; assay type: ADME, organism-based; conditions: in vivo, 1 h; procedure, shortened: as §1
# Kidney [35] = assay: Biodistribution in kidney of Fischer 344 rat bearing rat 9L cells at 20 uCi, iv after 60 mins; assay type: ADME, organism-based; conditions: in vivo, 1 h; procedure, shortened: as §1
# Heart [36] = assay: Biodistribution in heart of Fischer 344 rat bearing rat 9L cells at 20 uCi, iv after 120 mins; assay type: ADME, organism-based; conditions: in vivo, 2 h; procedure, shortened: as §1
# [37] = Biodistribution in testis of Fischer 344 rat bearing rat 9L cells at 20 uCi, iv after 15 mins; assay type: ADME, organism-based; conditions: in vivo, 0.25 h; procedure, shortened: as §1
# Bone [38] = assay: Biodistribution in bone of Fischer 344 rat bearing rat 9L cells at 20 uCi, iv after 60 mins; assay type: ADME, organism-based, Bone element; conditions: in vivo, 1 h; procedure, shortened: as §1
# Liver [39] = assay: Biodistribution in liver of Fischer 344 rat bearing rat 9L cells at 20 uCi, iv after 15 mins; assay type: ADME, organism-based; conditions: in vivo, 0.25 h; procedure, shortened: as §1
# Muscle tissue [40] = assay: Biodistribution in muscle of Fischer 344 rat bearing rat 9L cells at 20 uCi, iv after 120 mins; assay type: ADME, organism-based; conditions: in vivo, 2 h; procedure, shortened: as §1
# Pancreas [41] = assay: Biodistribution in pancreas of Fischer 344 rat bearing rat 9L cells at 20 uCi, iv after 120 mins; assay type: ADME, organism-based; conditions: in vivo, 2 h; procedure, shortened: as §1
# Heart [42] = assay: Biodistribution in heart of Fischer 344 rat bearing rat 9L cells at 20 uCi, iv after 30 mins; assay type: ADME, organism-based; conditions: in vivo, 0.5 h; procedure, shortened: as §1
# Heart [43] = assay: Biodistribution in heart of Fischer 344 rat bearing rat 9L cells at 20 uCi, iv after 15 mins; assay type: ADME, organism-based; conditions: in vivo, 0.25 h; procedure, shortened: as §1
# Brain [44] = assay: Biodistribution in brain of Fischer 344 rat bearing rat 9L cells at 20 uCi, iv after 15 mins; assay type: ADME, organism-based; conditions: in vivo, 0.25 h; procedure, shortened: as §1
# Liver [45] = assay: Biodistribution in liver of Fischer 344 rat bearing rat 9L cells at 20 uCi, iv after 60 mins; assay type: ADME, organism-based; conditions: in vivo, 1 h; procedure, shortened: as §1
# Muscle tissue [46] = assay: Biodistribution in muscle of Fischer 344 rat bearing rat 9L cells at 20 uCi, iv after 30 mins; assay type: ADME, organism-based; conditions: in vivo, 0.5 h; procedure, shortened: as §1
# Bone [47] = assay: Biodistribution in bone of Fischer 344 rat bearing rat 9L cells at 20 uCi, iv after 15 mins; assay type: ADME, organism-based, Bone element; conditions: in vivo, 0.25 h; procedure, shortened: as §1
# Lung [48] = assay: Biodistribution in lung of Fischer 344 rat bearing rat 9L cells at 20 uCi, iv after 30 mins; assay type: ADME, organism-based; conditions: in vivo, 0.5 h; procedure, shortened: as §1
compound,measurement,setting,value
CN[C@](C)(C[18F])C(=O)O.Cl,Ratio,[1],30.2
same,Drug uptake,Lung [2],0.42 % ID/g
same,Drug uptake,Heart [3],0.31 % ID/g
same,Drug uptake,Blood [4],0.14 % ID/g
same,Drug uptake,Kidney [5],2.22 % ID/g
same,Drug uptake,Pancreas [6],3.4 % ID/g
same,Drug uptake,Spleen [7],0.51 % ID/g
same,Drug uptake,[8],0.08 % ID/g
same,Drug uptake,Lung [9],0.86 % ID/g
same,Drug uptake,[10],0.13 % ID/g
same,Drug uptake,[11],0.05 % ID/g
same,Drug uptake,[12],1.46 % ID/g
same,Drug uptake,Spleen [13],0.53 % ID/g
same,Drug uptake,Muscle tissue [14],0.24 % ID/g
same,Drug uptake,Blood [15],0.31 % ID/g
same,Drug uptake,Bone [16],0.32 % ID/g
same,Drug uptake,Brain [17],0.06 % ID/g
same,Ratio,Brain [18],20.4
same,Drug uptake,Bone [19],0.25 % ID/g
same,Drug uptake,Spleen [20],0.57 % ID/g
same,Drug uptake,Lung [21],0.5 % ID/g
same,Drug uptake,Kidney [22],11.58 % ID/g
same,Drug uptake,[23],0.13 % ID/g
same,Drug uptake,Pancreas [24],3.52 % ID/g
same,Drug uptake,Muscle tissue [25],0.25 % ID/g
same,Ratio,[26],28.7
same,Drug uptake,Pancreas [27],4.34 % ID/g
same,Drug uptake,Kidney [28],9.48 % ID/g
same,Drug uptake,Liver [29],0.71 % ID/g
same,Drug uptake,Spleen [30],0.49 % ID/g
same,Drug uptake,Liver [31],0.6 % ID/g
same,Ratio,[32],35.4
same,Drug uptake,Blood [33],0.54 % ID/g
same,Drug uptake,Blood [34],0.24 % ID/g
same,Drug uptake,Kidney [35],5.18 % ID/g
same,Drug uptake,Heart [36],0.21 % ID/g
same,Drug uptake,[37],0.19 % ID/g
same,Drug uptake,Bone [38],0.37 % ID/g
same,Drug uptake,Liver [39],0.83 % ID/g
same,Drug uptake,Muscle tissue [40],0.22 % ID/g
same,Drug uptake,Pancreas [41],3.78 % ID/g
same,Drug uptake,Heart [42],0.3 % ID/g
same,Drug uptake,Heart [43],0.32 % ID/g
same,Drug uptake,Brain [44],0.06 % ID/g
same,Drug uptake,Liver [45],0.88 % ID/g
same,Drug uptake,Muscle tissue [46],0.26 % ID/g
same,Drug uptake,Bone [47],0.46 % ID/g
same,Drug uptake,Lung [48],0.87 % ID/g
